Experimental data collected from several papers.
Each line is one published result; the experiments were not run side by side.
Observed: metabolic stability

| Compound | host | sample | tested at | pH | endpoint | value |
| --- | --- | --- | --- | --- | --- | --- |
| Cc1cc(S(=O)(=O)NC2CC(N3CCN(CC4CCN(c5cccc6c5n(C)c(=O)n6C5CCC(=O)NC5=O)CC4)CC3)C2)ccc1Nc1ncc(C(F)(F)F)c(N2CCC[C@](C)(O)C2)n1 (some centres unmarked) | rat | liver microsomes | 1 µM | – | scaled CLint | < 21 mL/min/kg |
| Cc1ccc(N(c2ccc(NC(=O)CN(C)c3ccccc3N3CCCC3=O)cn2)C(C)C)cc1 | rat | hepatocytes | – | – | hepatocyte CLint | 86 µL/min/10⁶ cells |
| Cc1cc(S(=O)(=O)N[C@]2(C)C[C@@H](N3CCN(CC4CCN(c5ccc6c(c5F)n(C)c(=O)n6C5CCC(=O)NC5=O)CC4)CC3)C2)ccc1Nc1ncc(C(F)(F)F)c(N2CCC[C@](C)(O)C2)n1 (some centres unmarked) | rat | liver microsomes | 1 µM | – | scaled CLint | < 21 mL/min/kg |
| CCOCC(=O)N1CCC[C@H](C(=O)NCc2nc(-c3ccc(C#N)nc3)cs2)C1 | male Sprague-Dawley rat | liver microsomes | 0.5 µM | – | scaled CLint | 19 mL/min/kg |
| CC(C)N(c1ccc(Cl)c(F)c1)c1ccc(NC(=O)CN(C)c2ccccc2N2CCCC2=O)cn1 | rat | hepatocytes | – | – | hepatocyte CLint | 62 µL/min/10⁶ cells |
| C[C@H]1CN(CC2CCN(c3ccc(C4CCC(=O)NC4=O)cc3F)CC2)CC[C@H]1NS(=O)(=O)c1ccc(Nc2ncc(C(F)(F)F)c(N3CCC[C@](C)(O)C3)n2)c(F)c1 (some centres unmarked) | rat | liver microsomes | 1 µM | – | scaled CLint | 45 mL/min/kg |
| N#Cc1ccc(C[C@H](NC(=O)c2cc3cc(F)ccc3[nH]2)C(=O)N2CCc3ccccc32)cc1 | rat | liver microsomes | 10 µM | pH 7.4 | microsomal CLint | 9.1 µL/min/mg |
| Cc1cc(S(=O)(=O)N[C@H]2C[C@H](CN3CCN(c4ccc(C5CCC(=O)NC5=O)c(Cl)c4)CC3)C2)ccc1Nc1ncc(C(F)(F)F)c(N2CCC[C@](C)(O)C2)n1 (some centres unmarked) | rat | liver microsomes | 1 µM | – | scaled CLint | 36 mL/min/kg |
| CCONC(=O)N1CCC[C@H](C(=O)NCc2nc(-c3ccccc3)cs2)C1 | male Sprague-Dawley rat | liver microsomes | 0.5 µM | – | microsomal CLint | 31 µL/min/mg |
| N#Cc1ccc(C[C@H](NC(=O)c2cc3ccc(F)cc3[nH]2)C(=O)N2CCc3ccccc32)cc1 | rat | liver microsomes | 10 µM | pH 7.4 | microsomal CLint | 6.6 µL/min/mg |
| CCN(c1ccc(C)cc1)c1ccc(NC(=O)CN(C)c2ccccc2N2CCCC2=O)cn1 | rat | hepatocytes | – | – | hepatocyte CLint | > 92 µL/min/10⁶ cells |
| CCONC(=O)N1CCC[C@H](C(=O)NCc2nc(-c3ccc(C#N)cc3)cs2)C1 | male Sprague-Dawley rat | hepatocytes | 0.5 µM | – | scaled CLint | 41 mL/min/kg |
| Cc1ccc(N(c2ccc(NC(=O)CN(C)c3ccccc3N3CCCC3=O)cc2)C(C)C)cc1 | rat | hepatocytes | – | – | hepatocyte CLint | > 92 µL/min/10⁶ cells |
| N#Cc1ccc(-c2csc(CNC(=O)[C@H]3CCCN(C(=O)COC4CC4)C3)n2)cc1 | male Sprague-Dawley rat | liver microsomes | 0.5 µM | – | microsomal CLint | 100 µL/min/mg |
| Cc1ccc(C(C)(C)c2ccc(NC(=O)CN(C)c3ccccc3N3CCCC3=O)cc2)cc1 | rat | hepatocytes | – | – | hepatocyte CLint | 63 µL/min/10⁶ cells |
| CCOCC(=O)N1CCC[C@H](C(=O)NCc2nc(-c3ccc(C)nc3)cs2)C1 | male Sprague-Dawley rat | liver microsomes | 0.5 µM | – | microsomal CLint | 19 µL/min/mg |

| Compound | host | sample | tested at | pH | endpoint | value |
| --- | --- | --- | --- | --- | --- | --- |
| CN(CC(=O)Nc1ccc(N(C)c2ccc(Cl)c(F)c2)cc1)c1ccccc1N1CCCC1=O | rat | hepatocytes | – | – | hepatocyte CLint | 79 µL/min/10⁶ cells |
| CN1CCN(c2ccc(-c3ccc4nncc(Nc5ccc(OC(F)(F)F)cc5)c4c3)cc2)CC1 | rat | hepatocytes | – | – | hepatocyte CLint | 14 µL/min/10⁶ cells |
| Cc1cc(S(=O)(=O)NC2CC(N3CCN(CC4CCN(c5cccc6c5n(C)c(=O)n6C5CCC(=O)NC5=O)CC4)C4(CC4)C3)C2)ccc1Nc1ncc(C(F)(F)F)c(N2CCC[C@](C)(O)C2)n1 (some centres unmarked) | rat | liver microsomes | 1 µM | – | scaled CLint | < 21 mL/min/kg |
| Cc1ccc(-c2csc(CNC(=O)[C@H]3CCCN(C(=O)COCCF)[C@H]3C)n2)cn1 | male Sprague-Dawley rat | liver microsomes | 0.5 µM | – | microsomal CLint | 31 µL/min/mg |
| COc1cc(-c2cc(C(C)=O)n3ccccc23)c(OC)cc1Cn1ccnc1 | rat | liver microsomes | 1 µM | pH 7.4 | scaled CLint | 145 mL/min/kg |
| Cc1cc(S(=O)(=O)N[C@H]2CC[C@H](CN3CCN(c4ccc(C5CCC(=O)NC5=O)c(Cl)c4)CC3)CC2)ccc1Nc1ncc(C(F)(F)F)c(N2CCC[C@](C)(O)C2)n1 (some centres unmarked) | rat | liver microsomes | 1 µM | – | scaled CLint | < 21 mL/min/kg |
| CC(C)N(c1ccc(C#N)cc1)c1ccc(NC(=O)CN(C)c2ccccc2N2CCCC2=O)cn1 | rat | hepatocytes | – | – | hepatocyte CLint | 92 µL/min/10⁶ cells |
| Cc1nnc(-c2ccc3ccn(CC(=O)Nc4ccccc4Cl)c3c2)o1 | rat | hepatocytes | – | – | hepatocyte CLint | > 92 µL/min/10⁶ cells |
| O=C(NCc1nc(-c2ccc(C(F)(F)F)cc2)cs1)[C@H]1CCCN(C(=O)COCCN2CCCC2)C1 | male Sprague-Dawley rat | liver microsomes | 0.5 µM | – | microsomal CLint | 34 µL/min/mg |
| CNS(=O)(=O)c1ccc(Nc2ncc(C(F)(F)F)c([C@H]3CC[C@@](C)(O)CC3)n2)c(C)c1 | rat | liver microsomes | 1 µM | – | scaled CLint | < 21 mL/min/kg |
| Cc1ccc(N(C)c2ccc(NC(=O)CN(C)c3ccccc3N3CCCC3=O)cc2)cc1 | rat | hepatocytes | – | – | hepatocyte CLint | > 92 µL/min/10⁶ cells |
| COc1cnc(Nc2cnnc3ccc(-c4ccc(N5CCN(C)CC5)cc4)cc23)nc1 | rat | hepatocytes | – | – | hepatocyte CLint | > 300 µL/min/10⁶ cells |
| Cc1cc(S(=O)(=O)N[C@H]2CC[C@H](N3CCN(CC4CCN(c5cccc6c5n(C)c(=O)n6C5CCC(=O)NC5=O)CC4)CC3)CC2)ccc1Nc1ncc(C(F)(F)F)c(N2CCC[C@](C)(O)C2)n1 (some centres unmarked) | rat | liver microsomes | 1 µM | – | scaled CLint | < 21 mL/min/kg |
| CONC(=O)N1CCC[C@H](C(=O)NCc2nc(-c3ccccc3)cs2)C1 | male Sprague-Dawley rat | liver microsomes | 0.5 µM | – | microsomal CLint | 18 µL/min/mg |
| N#Cc1ccc(C[C@H](Nc2ncc(-c3ccc(F)cc3)o2)C(=O)N2CCc3ccccc32)cc1 | rat | liver microsomes | 10 µM | pH 7.4 | microsomal CLint | 16.1 µL/min/mg |
| CNc1ccc(C(N)=O)cn1 | male Wistar rat | hepatocytes | 1 µM | pH 7.4 | hepatocyte CLint | 2.9 µL/min/10⁶ cells |
